In ChEMBL document CHEMBL1137680, “A class of potent tyrosinase inhibitors: alkylidenethiosemicarbazide compounds” (Eur J Med Chem, 2009):
pIC50: −log10 of the molar value.

Biological target: T1, Tyrosinase (Agaricus bisporus, UniProt O42713)
T1 sequence (O42713 whole entry): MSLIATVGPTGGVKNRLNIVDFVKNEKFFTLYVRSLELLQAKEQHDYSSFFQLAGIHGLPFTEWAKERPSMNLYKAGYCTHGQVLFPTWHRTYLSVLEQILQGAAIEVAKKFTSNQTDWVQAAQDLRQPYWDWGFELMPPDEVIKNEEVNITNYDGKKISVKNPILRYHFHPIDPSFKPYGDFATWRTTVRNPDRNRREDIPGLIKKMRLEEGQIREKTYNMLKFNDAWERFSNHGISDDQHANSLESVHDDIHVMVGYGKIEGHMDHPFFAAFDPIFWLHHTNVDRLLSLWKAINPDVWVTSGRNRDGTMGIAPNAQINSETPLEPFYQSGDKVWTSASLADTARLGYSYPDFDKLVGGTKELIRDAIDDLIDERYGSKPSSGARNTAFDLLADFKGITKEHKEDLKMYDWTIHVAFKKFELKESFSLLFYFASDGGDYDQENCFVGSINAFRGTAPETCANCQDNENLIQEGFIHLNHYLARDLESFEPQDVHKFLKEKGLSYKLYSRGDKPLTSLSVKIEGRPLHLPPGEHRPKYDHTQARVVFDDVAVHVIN
Assay: Inhibition of mushroom tyrosinase
Procedure, shortened: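 Mushroom tyrosinase diphenolase activity, 30 units (0.2 mg/mL), preincubated 10 min at 25 °C with compound in 50 mM phosphate buffer pH 6.8; compound diluted from DMSO stock. At least eight inhibitor concentrations; IC50 interpolated from dose-response curves.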

pIC50	SMILES
5.57	NC(=S)N/N=C\C=C\c1ccccc1
4.94	CC(C)=C/C(C)=N\NC(N)=S
6.64	C/C=N\NC(N)=S
4.82	NC(=S)N/N=C1\CCCC(=O)C1
6.70	CC/C=N\NC(N)=S
6.55	CC/C(C)=N\NC(N)=S
6.07	Cc1ccc(C)n1NC(N)=S
6.21	CC(C)/C=N\NC(N)=S
6.77	NC(=S)NN=C1CCCC1
7.07	CC(C)=NNC(N)=S
6.00	C/C=C/C=N\NC(N)=S
6.02	NC(=S)NN=C1CCCCC1
